Source: ChEMBL document CHEMBL1781999, “Lead optimization of aryl and aralkyl amine-based triazolopyrimidine inhibitors of Plasmodium falciparum dihydroorotate dehydrogenase with antimalarial activity in mice” (J Med Chem, 2011)
Calls of active or inactive are those of the source. The rule behind the calls is not given here.

What was measured:
[1] = AUC (0 to infinity) in Sprague-Dawley rat at 18.6 mg/kg, po by LC-MS analysis; type: ADME, organism-based; design: time infinity, dose 18.6 mg/kg, route oral; conditions: plasma
How it was run: (§1)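 Overnight-fasted male Sprague Dawley rats (n=2 per compound) gavaged with an aqueous suspension (DMSO, cellulose, benzyl alcohol, Tween 80 in water); food returned 4 h post-dose. Arterial blood via carotid cannula up to 24 h into heparinized tubes with stabilization cocktail. Plasma acetonitrile-precipitated, LC-MS against blank-plasma standards. AUC by non-compartmental analysis; Cmax read from profiles.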

[2] = Cmax in Sprague-Dawley rat at 18.6 mg/kg, po by LC-MS analysis; type: ADME, organism-based; design: dose 18.6 mg/kg, route oral; conditions: in vivo; how it was run: as §1
Rattus norvegicus [3] = experiment: Terminal elimination half life in Sprague-Dawley rat at 2.9 mg/kg, iv by LC-MS analysis; type: ADME, organism-based; design: dose 2.9 mg/kg, route intravenous; conditions: in vivo
How it was run: (§2)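 Overnight-fasted male Sprague Dawley rats (n=2 per dose). IV dosing was a 10 min jugular infusion in a solution vehicle of DMSO and acid with Captisol or Tween/glucose, depending on compound; oral dosing was by gavage as a suspension.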

Plasmodium berghei ANKA [4] = experiment: Antimalarial activity against Plasmodium berghei ANKA NK65 infected in Swiss Webster mouse assessed as complete cure of animal at 100 mg/kg, po bid measured on day 9 by light microscopic analysis; type: functional, organism-based; design: dose 100 mg/kg
Rattus norvegicus [5] = experiment: Volume of distribution at steady state in Sprague-Dawley rat at 0.9 mg/kg, iv by LC-MS analysis; type: ADME, organism-based; design: dose 0.9 mg/kg, route intravenous; conditions: in vivo; how it was run: as §2
Rattus norvegicus [6] = experiment: Volume of distribution at steady state in Sprague-Dawley rat at 2.9 mg/kg, iv by LC-MS analysis; type: ADME, organism-based; design: dose 2.9 mg/kg, route intravenous; conditions: in vivo; how it was run: as §2
[7] = Oral bioavailability in Sprague-Dawley rat at 18.6 mg/kg by LC-MS analysis; type: ADME, organism-based; conditions: in vivo
How it was run: (§3)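 Overnight-fasted male Sprague Dawley rats, dosed orally by gavage as an aqueous suspension, n=2. Arterial blood taken via carotid cannula up to 24 h; plasma measured by LC-MS. %F = mean dose-normalized oral AUC0-24h versus IV AUC0-24h at the higher IV dose (5 mg/kg or 3 mg/kg, depending on compound); treated as an estimate.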

[8] = Terminal elimination half life in Sprague-Dawley rat at 18.6 mg/kg, po by LC-MS analysis; type: ADME, organism-based; design: dose 18.6 mg/kg, route oral; conditions: in vivo, read-out: beta t1/2 (converted); how it was run: as §2
Rattus norvegicus [9] = experiment: Terminal elimination half life in Sprague-Dawley rat at 0.9 mg/kg, iv by LC-MS analysis; type: ADME, organism-based; design: dose 0.9 mg/kg, route intravenous; conditions: in vivo; how it was run: as §2
Plasmodium berghei ANKA [10] = experiment: Antimalarial activity against Plasmodium berghei ANKA NK65 infected in Swiss Webster mouse assessed as complete reduction of parasitemia level at 50 mg/kg, po bid administered for 4 days measured 24 hrs after last dose by light microscopic analysis; type: functional, organism-based; design: dose 50 mg/kg
Rattus norvegicus [11] = experiment: Terminal elimination half life in Sprague-Dawley rat at 1 mg/kg, iv by LC-MS analysis; type: ADME, organism-based; design: dose 1 mg/kg, route intravenous; conditions: in vivo; how it was run: as §2
Rattus norvegicus [12] = experiment: Terminal elimination half life in Sprague-Dawley rat at 5.1 mg/kg, iv by LC-MS analysis; type: ADME, organism-based; design: dose 5.1 mg/kg, route intravenous; conditions: in vivo; how it was run: as §2
[13] = Antimalarial activity against Plasmodium berghei ANKA NK65 infected in po dosed Swiss Webster mouse assessed as reduction of parasitemia level administered qd for 4 days measured 24 hrs after last dose by light microscopic analysis; type: functional
Rattus norvegicus [14] = experiment: AUC (0 to infinity) in Sprague-Dawley rat at 20.1 mg/kg, po by LC-MS analysis; type: ADME, organism-based, Plasma; design: time infinity, dose 20.1 mg/kg, route oral; conditions: in vivo; how it was run: as §1
Rattus norvegicus [15] = experiment: Volume of distribution at steady state in Sprague-Dawley rat at 1 mg/kg, iv by LC-MS analysis; type: ADME, organism-based; design: dose 1 mg/kg, route intravenous; conditions: in vivo; how it was run: as §2
Plasmodium berghei ANKA [16] = experiment: Antimalarial activity against Plasmodium berghei ANKA NK65 infected in Swiss Webster mouse assessed as complete reduction of parasitemia level at 100 mg/kg, po qd administered for 4 days measured 24 hrs after last dose by light microscopic analysis; type: functional, organism-based; design: dose 100 mg/kg
How it was run: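 Female Swiss Webster mice, 8-10 weeks old (20-22 g), infected intraperitoneally with 2 × 10^7 P. berghei NK65 ANKA-infected erythrocytes. Oral doses in CMC vehicle (200 μL), first given 3 h post-infection, then at 24, 48 and 72 h. Parasitemia followed daily from 24 h by light microscopy at 1000× oil immersion, counting ≥10 fields of >100 erythrocytes. Mice losing ≥20% body weight were euthanized.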

Rattus norvegicus [17] = experiment: Cmax in Sprague-Dawley rat at 20.1 mg/kg, po by LC-MS analysis; type: ADME, organism-based; design: dose 20.1 mg/kg, route oral; conditions: in vivo; how it was run: as §1
Rattus norvegicus [18] = experiment: Volume of distribution at steady state in Sprague-Dawley rat at 5.1 mg/kg, iv by LC-MS analysis; type: ADME, organism-based; design: dose 5.1 mg/kg, route intravenous; conditions: in vivo; how it was run: as §2
Rattus norvegicus [19] = experiment: Terminal elimination half life in Sprague-Dawley rat at 20.1 mg/kg, po by LC-MS analysis; type: ADME, organism-based; design: dose 20.1 mg/kg, route oral; conditions: in vivo; how it was run: as §2
Rattus norvegicus [20] = experiment: Oral bioavailability in Sprague-Dawley rat at 20.1 mg/kg by LC-MS analysis; type: ADME, organism-based; conditions: in vivo; how it was run: as §3

With `Cc1cc(Nc2cc(F)c(C(F)(F)F)c(F)c2)n2ncnc2n1` as the molecule, how does the AUC(0-inf) [1] read?
The AUC(0-inf) was 1250 µM·h.

And the Cmax [2]?
Its Cmax is 34.3 µM.

And the “beta t1/2” value (Rattus norvegicus [3])?
The value was 4.5 h.

What about the Activity (Plasmodium berghei ANKA [4]) of the same molecule?
Its Activity is “inactive”.

What about the Vdss (Rattus norvegicus [5]) of the same molecule?
The Vdss was 0.4 L/kg.

And the Vdss (Rattus norvegicus [6])?
The Vdss was 0.5 L/kg.

What about the bioavailability [7] of the same molecule?
Its bioavailability is > 100%.

And the half-life [8]?
Its half-life is 17.6 h.

And the “beta t1/2” value (Rattus norvegicus [9])?
Its value is 1.6 h.

For `Cc1cc(Nc2ccc(S(F)(F)(F)(F)F)cc2)n2ncnc2n1`, which Activity (Plasmodium berghei ANKA [10]) is on record?
The Activity was “inactive”.

And the “beta t1/2” value (Rattus norvegicus [11])?
Its value is 11.4 h.

What about the “beta t1/2” value (Rattus norvegicus [12]) of the same molecule?
Its value is 14.5 h.

What about the ED50 [13] of the same molecule?
The ED50 was 17 mg/kg.

And the AUC (Rattus norvegicus [14])?
The AUC was 101693 µM·min.

What about the Vdss (Rattus norvegicus [15]) of the same molecule?
Its Vdss is 1.4 L/kg.

And the Activity (Plasmodium berghei ANKA [16])?
The Activity was “inactive”.

And the Cmax (Rattus norvegicus [17])?
The Cmax was 31 µM.

And the Vdss (Rattus norvegicus [18])?
The Vdss was 1.5 L/kg.

And the “beta t1/2” value (Rattus norvegicus [19])?
The value was 33 h.

What about the F (Rattus norvegicus [20]) of the same molecule?
The F was > 100%.
